According to ChEMBL document CHEMBL1137781, “Synthesis and preclinical evaluation of novel PET probes for P-glycoprotein function and expression” (J Med Chem, 2009):

Experiments:
Conditions in all cases: in vivo
[1] = Biodistribution in Wistar rat amygdala at 40+/-4 MBq, iv after 80 mins; format: ADME, organism-based
Pons = experiment: Biodistribution in Wistar rat pons at 40+/-4 MBq, iv after 80 mins; format: ADME, organism-based
[2] = Biodistribution in 50 mg/kg cyclosporin A pretreated Wistar rat bulbus olfactorius at 27+/-2 MBq, iv after 80 mins; format: ADME, organism-based, Olfactory bulb; design: dose 50 mg/kg, route intravenous
Summary of the method: (§1)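 Male Wistar rats pretreated via tail vein with saline or cyclosporin A (50 mg/kg, commercial solution), then given the [11C] tracer via penile vein. After microPET scanning the anesthetized rats were killed. Tissues were excised and weighed, and blood was centrifuged into plasma and cells. γ counting with decay correction. Results as SUV (tissue MBq/g × body weight/injected dose).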

Rattus norvegicus = experiment: AUC in 50 mg/kg cyclosporin A pretreated Wistar rat at 27+/-2 MBq, iv; format: ADME, organism-based, Plasma; design: dose 50 mg/kg, route intravenous
Summary of the method: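 Male Wistar rats with a femoral arterial cannula placed under isoflurane. Saline or cyclosporin A (50 mg/kg, commercial solution) given via tail vein, then the [11C] tracer via penile vein. Dynamic microPET over the brain for 76 min, with 14 arterial samples to 60 min. Plasma counted in a γ counter. AUC of whole-brain or plasma SUV over 0-60 min.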

Bone [3] = experiment: Biodistribution in Wistar rat bone at 40+/-4 MBq, iv after 80 mins; format: ADME, organism-based, Bone element
Duodenum = experiment: Biodistribution in Wistar rat duodenum at 40+/-4 MBq, iv after 80 mins; format: ADME, organism-based
Summary of the method: (§2)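 Male Wistar rats (12 h light/dark, chow ad libitum) were fitted with a femoral arterial cannula under isoflurane. They were pretreated via tail vein with saline, cyclosporin A (50 mg/kg), or nonradioactive tracer compound (15 mg/kg; 10 mg/mL in saline with 35% ethanol). The 11C tracer was then given via penile vein, followed by 76 min microPET. Animals were then terminated; excised tissues were weighed and gamma-counted with decay correction. Values are SUVs (tissue MBq/g × body weight g / injected MBq).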

[4] = Biodistribution in 50 mg/kg cyclosporin A pretreated Wistar rat medulla at 27+/-2 MBq, iv after 80 mins; format: ADME, organism-based, Medulla of organ; design: dose 50 mg/kg, route intravenous
Hippocampus [5] = experiment: Biodistribution in Wistar rat hippocampus at 40+/-4 MBq, iv after 80 mins; format: ADME, organism-based; summary of the method: as §2
[6] = Biodistribution in 50 mg/kg cyclosporin A pretreated Wistar rat cingulate cortex at 27+/-2 MBq, iv after 80 mins; format: ADME, organism-based; design: dose 50 mg/kg, route intravenous; summary of the method: as §1
Brain = experiment: Biodistribution in Wistar rat brain at 40+/-4 MBq, iv after 25 mins; format: ADME, organism-based
Lung = experiment: Biodistribution in Wistar rat lung at 40+/-4 MBq, iv after 80 mins; format: ADME, organism-based; summary of the method: as §2
Spleen = experiment: Biodistribution in Wistar rat spleen at 40+/-4 MBq, iv after 80 mins; format: ADME, organism-based
[7] = Biodistribution in Wistar rat medulla at 40+/-4 MBq, iv after 80 mins; format: ADME, organism-based, Medulla of organ; summary of the method: as §2
Ileum = experiment: Biodistribution in Wistar rat ileum at 40+/-4 MBq, iv after 80 mins; format: ADME, organism-based; summary of the method: as §2
[8] = Biodistribution in Wistar rat trachea at 40+/-4 MBq, iv after 80 mins; format: ADME, organism-based
Muscle tissue = experiment: Biodistribution in Wistar rat muscle at 40+/-4 MBq, iv after 80 mins; format: ADME, organism-based; summary of the method: as §2
Striatum = experiment: Biodistribution in 50 mg/kg cyclosporin A pretreated Wistar rat striatum at 27+/-2 MBq, iv after 80 mins; format: ADME, organism-based; design: dose 50 mg/kg, route intravenous
Hippocampus [9] = experiment: Biodistribution in 50 mg/kg cyclosporin A pretreated Wistar rat hippocampus at 27+/-2 MBq, iv after 80 mins; format: ADME, organism-based; design: dose 50 mg/kg, route intravenous
Cerebellum [10] = experiment: Biodistribution in 50 mg/kg cyclosporin A pretreated Wistar rat cerebellum at 27+/-2 MBq, iv after 80 mins; format: ADME, organism-based; design: dose 50 mg/kg, route intravenous; summary of the method: as §1
[11] = Biodistribution in 50 mg/kg cyclosporin A pretreated Wistar rat red blood cells at 27+/-2 MBq, iv after 80 mins; format: ADME, organism-based, Erythrocyte; design: dose 50 mg/kg, route intravenous
Bone [12] = experiment: Biodistribution in 50 mg/kg cyclosporin A pretreated Wistar rat bone at 27+/-2 MBq, iv after 80 mins; format: ADME, organism-based, Bone element; design: dose 50 mg/kg, route intravenous; summary of the method: as §1
[13] = Biodistribution in Wistar rat parietal/temporal/occipital cortex at 40+/-4 MBq, iv after 80 mins; format: ADME, organism-based; summary of the method: as §2
Cerebellum [14] = experiment: Biodistribution in Wistar rat cerebellum at 40+/-4 MBq, iv after 80 mins; format: ADME, organism-based
Pancreas = experiment: Biodistribution in 50 mg/kg cyclosporin A pretreated Wistar rat pancreas at 27+/-2 MBq, iv after 80 mins; format: ADME, organism-based; design: dose 50 mg/kg, route intravenous
Liver = experiment: Biodistribution in Wistar rat liver at 40+/-4 MBq, iv after 80 mins; format: ADME, organism-based; summary of the method: as §2
Kidney [15] = experiment: Biodistribution in Wistar rat kidney at 40+/-4 MBq, iv after 80 mins; format: ADME, organism-based; summary of the method: as §2
[16] = Biodistribution in 50 mg/kg cyclosporin A pretreated Wistar rat fat at 27+/-2 MBq, iv after 80 mins; format: ADME, organism-based, Adipose tissue; design: dose 50 mg/kg, route intravenous; summary of the method: as §1
Kidney [17] = experiment: Biodistribution in 50 mg/kg cyclosporin A pretreated Wistar rat kidney at 27+/-2 MBq, iv after 80 mins; format: ADME, organism-based; design: dose 50 mg/kg, route intravenous

COc1cc2c(cc1OC)CN(CCCC1CCCc3c(O[11CH3])cccc31)CC2 (stereo not drawn)
SUV [1]: 0.37
SUV (Pons): 0.48
SUV [2]: 0.84
AUC (Rattus norvegicus): 97%
SUV (Bone [3]): 0.28
SUV (Duodenum): 2.74
SUV [4]: 1.14
SUV (Hippocampus [5]): 0.3
SUV [6]: 0.88
SUV (Brain): 0.88
SUV (Lung): 1.19
SUV (Spleen): 1.64
SUV [7]: 0.41
SUV (Ileum): 1.27
SUV [8]: 0.78
SUV (Muscle tissue): 0.37
SUV (Striatum): 0.87
SUV (Hippocampus [9]): 0.86
SUV (Cerebellum [10]): 0.99
SUV [11]: 0.16
SUV (Bone [12]): 0.26
SUV [13]: 0.36
SUV (Cerebellum [14]): 0.5
SUV (Pancreas): 2.91
SUV (Liver): 3.27
SUV (Kidney [15]): 1.45
SUV [16]: 0.31
SUV (Kidney [17]): 1.47
